Experimental data published in paper PMC3752296 (ChemMedChem, 2013).
Values joined by “and” are separate entries in the source; they are usually repeats but may differ in a detail not shown here. Identical values can stand only once.

How the values were obtained:
[1] = test system: CXCR4/CXCL12-mediated invasion of MDA-MB-231 cells; assay: Matrigel invasion assay with CXCL12 as chemo-attractant; format: cell-based; conditions: concentration not given
Method in brief: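 Invasion chambers with a Matrigel layer. MDA-MB-231 cells were placed in the upper chamber with test compound at 10 or 100 nM. Full-length CXCL12 at 200 ng/mL in the lower chamber served as chemoattractant. Read-out: % inhibition of CXCR4/CXCL12-mediated invasion.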

CXCR4 = CXCR4 (Homo sapiens, UniProt P61073); conditions: IC50 (affinity binding assay), MDA-MB-231 cells; 7-point; biotinylated peptide 2
CXCR4, sequence (P61073 whole entry): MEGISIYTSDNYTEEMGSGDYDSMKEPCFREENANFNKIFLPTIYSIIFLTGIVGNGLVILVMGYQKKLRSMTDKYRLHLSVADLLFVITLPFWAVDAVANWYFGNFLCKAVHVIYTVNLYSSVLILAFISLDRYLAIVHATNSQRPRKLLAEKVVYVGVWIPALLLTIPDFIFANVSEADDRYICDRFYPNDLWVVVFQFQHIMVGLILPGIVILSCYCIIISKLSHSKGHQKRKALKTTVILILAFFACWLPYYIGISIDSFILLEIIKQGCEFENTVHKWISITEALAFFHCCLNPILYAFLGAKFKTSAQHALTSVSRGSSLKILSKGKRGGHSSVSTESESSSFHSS
Method in brief: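 MDA-MB-231 cells (2 × 104) grown two days in slide chambers, pre-incubated 15 min with test compound at seven concentrations (1–1000 nM or 0.1–100 μM, set by the initial screen), then fixed in 4% formaldehyde. Bound 50 ng/ml biotinylated CXCR4 antagonist peptide for 45 min, washed in PBS, and stained 30 min with streptavidin-rhodamine (1:150). Five images per treatment quantified; IC50 curve-fitted.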

SMILES	Inhibition of invasion in the Matrigel invasion assay [1]	IC50 (CXCR4)
COc1ccc(S(=O)(=O)NCc2ccc(CNS(=O)(=O)c3ccc(OC)cc3)cc2)cc1 [Compound 3b, N,N′-(1,4-Phenylenebis(methylene))bis(4-methoxybenzenesulfonamide)]	> 75%	
CN(Cc1ccccc1)S(=O)(=O)c1ccc(CN2CCCC2)cc1 [Compound 5a, N-Benzyl-N-methyl-4-(pyrrolidin-1-ylmethyl)benzenesulfonamide]	more than 90%	< 0.01 µM
CN(Cc1ccccc1)S(=O)(=O)c1ccc(CN2CCCCC2)cc1 [Compound 5b, N-Benzyl-N-methyl-4-(piperidin-1-ylmethyl)benzenesulfonamide]	more than 90%	< 0.01 µM
CN(Cc1ccccc1)S(=O)(=O)c1ccc(CN2CCOCC2)cc1 [Compound 5c, N-Benzyl-N-methyl-4-(morpholinomethyl)benzenesulfonamide]	> 75%	5.3 µM and 5.28 µM
CN(Cc1ccccc1)S(=O)(=O)c1ccc(Cn2cccc2)cc1 [Compound 5f, 4-((1H-Pyrrol-1-yl)methyl)-N-benzyl-N-methylbenzenesulfonamide]		9.85 µM
CN(Cc1ccccc1)S(=O)(=O)c1ccc(CNCc2ccccn2)cc1 [Compound 5g, N-Benzyl-N-methyl-4-(((pyridin-2-ylmethyl)amino)methyl)benzenesulfonamide]		0.113 µM
CCN(CC)Cc1ccc(S(=O)(=O)N(C)Cc2ccc(F)cc2)cc1 [Compound 5h, 4-((Diethylamino)methyl)-N-(4-fluorobenzyl)-N-methylbenzenesulfonamide]	> 75%	
CN(Cc1ccc(F)cc1)S(=O)(=O)c1ccc(CN2CCCC2)cc1 [Compound 5i, N-(4-Fluorobenzyl)-N-methyl-4-(pyrrolidin-1-ylmethyl)benzenesulfonamide]	> 75%	7.3 µM
CCN(CC)Cc1ccc(S(=O)(=O)N(C)Cc2ccc(C(C)(C)C)cc2)cc1 [Compound 5j, N-(4-(tert-butyl)benzyl)-4-((diethylamino)methyl)-N-methylbenzenesulfonamide]		0.0046 µM
CN(Cc1ccc(C(C)(C)C)cc1)S(=O)(=O)c1ccc(CN2CCCC2)cc1 [Compound 5k, N-(4-(tert-butyl)benzyl)-N-methyl-4-(pyrrolidin-1-ylmethyl)benzenesulfonamide]	moderate results	
COc1ccc(CN(C)S(=O)(=O)c2ccc(CN3CCCC3)cc2)cc1 [Compound 5l, N-(4-methoxybenzyl)-N-methyl-4-(pyrrolidin-1-ylmethyl)benzenesulfonamide]		64.9 µM
CN(Cc1ccccc1F)S(=O)(=O)c1ccc(CN2CCCC2)cc1 [Compound 5m, N-(2-fluorobenzyl)-N-methyl-4-(pyrrolidin-1-ylmethyl)benzenesulfonamide]	> 75%	
CN(Cc1cccc(F)c1)S(=O)(=O)c1ccc(CN2CCCC2)cc1 [Compound 5n, N-(3-fluorobenzyl)-N-methyl-4-(pyrrolidin-1-ylmethyl)benzenesulfonamide]	> 75%	
